What all share (assay): Yeast-based OR sensor, GFP dose-response
Common to all, as to type: cell-based

For one test, the target named is T1, OR2T4 (Homo sapiens, UniProt Q8NH00).
T1 sequence (Q8NH00 1-348): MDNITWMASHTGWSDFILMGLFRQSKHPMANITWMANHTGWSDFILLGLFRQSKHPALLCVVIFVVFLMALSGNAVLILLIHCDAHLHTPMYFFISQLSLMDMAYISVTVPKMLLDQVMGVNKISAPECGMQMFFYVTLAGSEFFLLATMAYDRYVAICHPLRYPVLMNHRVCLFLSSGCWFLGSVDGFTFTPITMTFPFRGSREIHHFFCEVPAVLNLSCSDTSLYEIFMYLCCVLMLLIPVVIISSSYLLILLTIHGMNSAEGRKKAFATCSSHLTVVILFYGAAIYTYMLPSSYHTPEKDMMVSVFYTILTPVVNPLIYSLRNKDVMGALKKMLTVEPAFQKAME
The note with it: for increase in the signal after activation: OR2T4, dose-response curve, compared to DMSO control; for OR-dependent activation, conclusion in words: OR2T4 vs no OR control; for EC50: GFP expression, 4 h, 0-1000 μM chemical, 1% DMSO; for increase in percent GFP expression compared to the no receptor control: OR2T4 vs empty-vector control strain. In short, it runs like this: (§1)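 Yeast-codon-optimized human OR in S. cerevisiae PPY140 (Δfar1 Δste2 Δsst2) with PFIG1-eGFP reporter. Cells pre-grown 18 h at 15 °C in SD(HL–), exposed to test compound 0–1000 μM final, 1% DMSO, 4 h at 30 °C. Flow-cytometric geometric mean GFP, 10000 cells; triplicate; two-tailed t test vs DMSO; empty-vector strain run same day; EC50 from dose-response fit.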

Another test has as its target T2, OR2A7 (Homo sapiens, UniProt Q96R45).
T2 sequence (Q96R45 1-310): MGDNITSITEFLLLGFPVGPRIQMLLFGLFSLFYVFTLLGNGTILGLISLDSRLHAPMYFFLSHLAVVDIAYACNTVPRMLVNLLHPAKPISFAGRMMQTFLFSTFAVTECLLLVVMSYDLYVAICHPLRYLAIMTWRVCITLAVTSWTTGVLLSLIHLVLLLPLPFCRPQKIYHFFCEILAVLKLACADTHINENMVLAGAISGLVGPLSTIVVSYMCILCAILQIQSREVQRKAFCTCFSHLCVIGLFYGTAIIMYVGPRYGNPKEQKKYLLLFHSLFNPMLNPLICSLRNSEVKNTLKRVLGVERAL
The note with it: for EC50: GFP expression, 4 h, 0-1000 μM chemical, 1% DMSO; for OR-dependent activation, conclusion in words: OR2A7 vs no OR control. In short, it runs like this:
as §1

A further test deals with T3, OR2W3 (Homo sapiens, UniProt Q7Z3T1).
T3 sequence (Q7Z3T1 1-314): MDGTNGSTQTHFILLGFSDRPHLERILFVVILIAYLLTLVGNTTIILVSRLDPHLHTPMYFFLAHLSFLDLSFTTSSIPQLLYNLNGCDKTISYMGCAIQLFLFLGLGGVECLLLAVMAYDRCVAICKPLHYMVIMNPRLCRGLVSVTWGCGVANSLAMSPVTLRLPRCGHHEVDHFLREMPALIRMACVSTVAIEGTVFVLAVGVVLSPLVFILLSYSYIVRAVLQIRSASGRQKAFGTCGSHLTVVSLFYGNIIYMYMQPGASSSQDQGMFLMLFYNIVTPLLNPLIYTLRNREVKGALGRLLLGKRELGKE
In short, it runs like this:
as §1

The next test deals with T4, OR51B5 (Homo sapiens, UniProt Q9H339).
T4 sequence (Q9H339 1-312): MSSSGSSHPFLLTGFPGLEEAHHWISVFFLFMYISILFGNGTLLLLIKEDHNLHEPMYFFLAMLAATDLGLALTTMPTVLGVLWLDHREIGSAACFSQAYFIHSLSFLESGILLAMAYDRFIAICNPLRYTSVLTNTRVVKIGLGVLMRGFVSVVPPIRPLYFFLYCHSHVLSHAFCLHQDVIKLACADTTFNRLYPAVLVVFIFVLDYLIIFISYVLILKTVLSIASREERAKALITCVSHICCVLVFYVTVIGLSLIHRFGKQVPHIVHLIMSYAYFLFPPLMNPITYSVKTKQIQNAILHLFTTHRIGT
To be noted: for increase in the signal after activation: OR51B5, dose-response curve, compared to DMSO control. In short, it runs like this:
as §1

For the next test, the target named is T5, OR2A42 (Homo sapiens, UniProt Q8NGT9).
T5 sequence (Q8NGT9 1-310): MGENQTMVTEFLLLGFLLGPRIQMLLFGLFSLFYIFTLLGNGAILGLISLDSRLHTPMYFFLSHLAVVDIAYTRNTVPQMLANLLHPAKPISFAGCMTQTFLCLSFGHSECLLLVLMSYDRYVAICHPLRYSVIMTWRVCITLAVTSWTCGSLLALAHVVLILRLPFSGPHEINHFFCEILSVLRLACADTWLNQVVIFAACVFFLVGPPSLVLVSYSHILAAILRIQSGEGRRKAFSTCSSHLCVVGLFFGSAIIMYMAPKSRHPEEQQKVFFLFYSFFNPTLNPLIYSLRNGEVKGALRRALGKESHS
The procedure, abridged:
as §1

In another test the target is T6, OR2L13 (Homo sapiens, UniProt Q8N349).
T6 sequence (Q8N349 1-312): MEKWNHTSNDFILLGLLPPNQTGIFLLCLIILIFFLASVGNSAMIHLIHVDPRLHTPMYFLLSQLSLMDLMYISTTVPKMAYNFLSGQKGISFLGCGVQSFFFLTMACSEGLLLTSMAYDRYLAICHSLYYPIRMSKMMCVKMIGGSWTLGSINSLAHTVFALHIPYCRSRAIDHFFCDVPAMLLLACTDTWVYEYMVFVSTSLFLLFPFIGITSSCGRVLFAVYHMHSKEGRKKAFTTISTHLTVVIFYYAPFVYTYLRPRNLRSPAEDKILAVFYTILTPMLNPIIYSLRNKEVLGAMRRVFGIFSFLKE
To be noted: OR2L13, dose-response curve, compared to DMSO control. In short, it runs like this:
as §1

Another test concerns the target T7, OR10S1 (Homo sapiens, UniProt Q8NGN2).
T7 sequence (Q8NGN2 1-331): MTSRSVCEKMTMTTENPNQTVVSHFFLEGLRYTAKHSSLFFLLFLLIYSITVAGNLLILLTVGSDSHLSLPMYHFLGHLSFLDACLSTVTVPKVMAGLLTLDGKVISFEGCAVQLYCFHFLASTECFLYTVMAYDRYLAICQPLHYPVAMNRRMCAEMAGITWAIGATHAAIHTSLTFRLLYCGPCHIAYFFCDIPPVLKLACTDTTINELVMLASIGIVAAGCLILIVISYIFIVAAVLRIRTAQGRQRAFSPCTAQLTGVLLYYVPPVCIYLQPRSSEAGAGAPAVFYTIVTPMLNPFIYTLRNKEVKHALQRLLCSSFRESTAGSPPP
The procedure, abridged: as §1

One may read the EC50 as the concentration needed to bring the measured effect to its halfway point. Turning to `CC(C)=CCC/C(C)=C/CC/C(C)=C/CO` [farnesol], the “increase in the signal after activation” value is listed as more than 2 fold at OR2T4; more than 2 fold at OR51B5; 2 fold at OR2A42 (OR2A42, dose-response curve, compared to DMSO control). Besides, the “OR-dependent activation, conclusion in words” value (shortened to “OR-dependent activation”) is recorded as “not a ligand” on OR2T4; “nonspecifically activates GFP expression” at OR51B5 (OR51B5, on/off behavior of the response); “not a ligand” at OR2A42 (OR2A42 vs no OR control). Besides, the EC50 entry on OR2T4 (OR2T4 yeast sensor) was “could not be fitted”; at OR2A7 (OR2A7 yeast sensor), “do not fit a dose–response curve”; on OR51B5 (EC50, OR51B5 yeast sensor, GFP expression, 4 h, 0-1000 μM chemical, 1% DMSO) it was 181 µM. Besides, the “EC50 (fit to dose-response curve)” value on OR2W3 (OR2W3 yeast sensor, GFP expression, Figure S6) is “do not fit a dose–response curve”. For the same compound, the “increase in percent GFP expression compared to the no receptor control” value at OR51B5 (OR51B5 vs empty-vector control strain) was determined as 3 fold. For the same compound, the “EC50 (fit to dose-response equation)” value at OR2A42 (OR2A42 yeast sensor, GFP expression) is given as “could not be fitted”.
Consider `CCCCCCCCCCCCO` [dodecanol, 1-dodecanol], for which the “increase in the signal after activation” value on OR2L13 was more than 2 fold.
For `CCCCCCCCCCC=O` [undecanal], at OR2T4, the “increase in the signal after activation” value is listed as more than 2 fold; the “increase in percent GFP expression compared to the no receptor control” value was found to be 2.3 fold; the “OR-dependent activation” value is reported as “confirmed ligand”. The “increase in the signal after activation” value on OR2L13 is reported as more than 2 fold.
Regarding `C=C1CCC2CC1C2(C)C` (stereo not drawn) [β-pinene, beta-pinene], at OR2A7 (OR2A7, response relative to α-pinene), the “weaker response than with α-pinene” value stood at 18%.
Turning to `CC(C)(C)c1ccccc1` [TBB, tert-butylbenzene], the “OR-dependent activation” value at OR2T4 and at OR2A7 was “not OR dependent” throughout.
For `CCCCCCCCCCCC(=O)O` [dodecanoic, lauric acid], at OR51B5, the “increase in the signal after activation” value was more than 2 fold.
As for `CC1=CCC2CC1C2(C)C` (stereo not drawn) [α-pinene, alpha-pinene], the EC50 worked out at 659 µM on OR2T4 (EC50, OR2T4 yeast sensor) and 412 µM at OR2A7 (EC50, OR2A7 yeast sensor). Also, the “increase in the signal after activation” value at OR2T4 is more than 2 fold; at OR2A7 (OR2A7, dose-response curve, compared to DMSO control), more than 2 fold. Besides, at OR2T4 (OR2T4 relative to OR2A7), the “maximal level of GFP expression of OR2T4, higher than that of OR2A7” value was found to be 63%. The “increase in percent GFP expression compared to the no receptor control” value at OR2T4 turned out to be 3 fold; at OR2A7 (OR2A7 vs empty-vector control strain), 2.3 fold. For the same compound, the “OR-dependent activation” value on OR2T4 and on OR2A7 was “confirmed ligand” in each case.
As for `CC(C)=CCC/C(C)=C\CO` [nerol], the “signal after activation (in words)” value on OR2W3 (OR2W3, dose-response curve, Figure S1) is reported as “did not result in a significant increase in the signal after activation”.
As for `CCCCCCCCC=O` [nonanal], the “increase in the signal after activation” value on OR10S1 (OR10S1, dose-response curve, compared to DMSO control) was more than 2 fold. In addition, the “OR-dependent activation” value on OR10S1 (OR10S1 vs no OR control) is recorded as “the no OR control shows a similar increase in GFP expression”.

These data come from article PMC6482435 (Biochemistry, 2019).
